Laboratory results: ChEMBL document CHEMBL4007430, “Synthesis and Cytostatic and Antiviral Profiling of Thieno-Fused 7-Deazapurine Ribonucleosides” (J Med Chem, 2017)

What was measured:
[1] = test system: Hepatitis C virus; assay: Anti-HCV activity against Hepatitis C virus genotype 1b infected in human Huh7 replicon cells after 96 hrs by luciferase reporter gene assay; assay type: functional, cell-based, Hepacivirus hominis; details: Huh-7, 96 h
[2] = test system: Hepatitis C virus; assay: Anti-HCV activity against Hepatitis C virus genotype 2a infected in human Huh7 replicon cells after 96 hrs by luciferase reporter gene assay; assay type: functional, cell-based, Hepacivirus hominis; details: Huh-7, 96 h
[3] = test system: BJ; assay: Cytotoxicity against human BJ cells assessed as cell growth inhibition after 72 hrs by MTS assay; assay type: cell-based
Method in brief: (§1)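 Cells were exposed to compound for 3 days, then stained with MTS as a quantitative metabolic read-out. IC50 is the concentration that inhibits cell growth by 50%.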

[4] = test system: MRC5; assay: Cytotoxicity against human MRC5 cells assessed as cell growth inhibition after 72 hrs by MTS assay; assay type: cell-based; details: MRC5, 72 h; method in brief: as §1
[5] = Cytotoxicity against mrp-1/mdr-1 overexpressing human CEM-DNR-bulk cells assessed as cell growth inhibition after 72 hrs by MTS assay; assay type: functional, cell-based
Method in brief: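 Cells were exposed to compound for 3 days, then stained with MTS as a quantitative metabolic read-out.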

[6] = test system: HCT-116; assay: Cytotoxicity against human HCT116 cells assessed as cell growth inhibition after 72 hrs by MTS assay; assay type: functional, cell-based; details: HCT-116, 72 h; method in brief: as §1
[7] = test system: HCT-116; assay: Cytotoxicity against p53 deficient human HCT116 cells assessed as cell growth inhibition after 72 hrs by MTS assay; assay type: functional, cell-based; details: HCT-116, 72 h; method in brief: as §1
[8] = test system: K562; assay: Cytotoxicity against human K562 cells assessed as cell growth inhibition after 72 hrs by MTS assay; assay type: functional, cell-based; details: K562, 72 h; method in brief: as §1
[9] = Cytotoxicity against human K562-TAX cells assessed as cell growth inhibition after 72 hrs by MTS assay; assay type: functional, cell-based; method in brief: as §1
[10] = test system: U2OS; assay: Cytotoxicity against human U2OS cells assessed as cell growth inhibition after 72 hrs by MTS assay; assay type: functional, cell-based
[11] = test system: HL-60; assay: Cytotoxicity against human HL60 cells assessed as reduction in cell viability after 72 hrs by XTT assay; assay type: functional, cell-based; details: HL-60, 72 h
Method in brief: (§2)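 Cells were incubated with compound for 3 days. Viability was then measured with the XTT tetrazolium assay.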

[12] = test system: HepG2; assay: Cytotoxicity against human HepG2 cells assessed as reduction in cell viability after 72 hrs by XTT assay; assay type: functional, cell-based; details: HepG2, 72 h; method in brief: as §2
[13] = test system: HeLa S3; assay: Cytotoxicity against human HeLaS3 cells assessed as reduction in cell viability after 72 hrs by XTT assay; assay type: functional, cell-based; details: HeLa S3, 72 h; method in brief: as §2
[14] = test system: A549; assay: Cytotoxicity against human A549 cells assessed as cell growth inhibition after 72 hrs by MTS assay; assay type: functional, cell-based; details: A549, 72 h; method in brief: as §1
[15] = test system: CCRF-CEM; assay: Induction of apoptosis in human CCRF-CEM cells assessed as accumulation at subG1 phase at IC50 after 24 hrs by propidium iodide staining-based flow cytometric analysis (reference value: 2.32%); assay type: functional
[16] = test system: CCRF-CEM; assay: Induction of apoptosis in human CCRF-CEM cells assessed as accumulation at subG1 phase at 5 times IC50 after 24 hrs by propidium iodide staining-based flow cytometric analysis (reference value: 2.32%); assay type: functional
[17] = test system: CCRF-CEM; assay: Cell cycle arrest in human CCRF-CEM cells assessed as accumulation at G0/G1 phase at IC50 after 24 hrs by propidium iodide staining-based flow cytometric analysis (reference value: 41.11%); assay type: functional
[18] = test system: CCRF-CEM; assay: Cell cycle arrest in human CCRF-CEM cells assessed as accumulation at G0/G1 phase at 5 times IC50 after 24 hrs by propidium iodide staining-based flow cytometric analysis (reference value: 41.11%); assay type: functional
[19] = test system: CCRF-CEM; assay: Cell cycle arrest in human CCRF-CEM cells assessed as accumulation at S phase at IC50 after 24 hrs by propidium iodide staining-based flow cytometric analysis (reference value: 44.20%); assay type: functional
[20] = test system: CCRF-CEM; assay: Cell cycle arrest in human CCRF-CEM cells assessed as accumulation at S phase at 5 times IC50 after 24 hrs by propidium iodide staining-based flow cytometric analysis (reference value: 44.20%); assay type: functional
[21] = test system: CCRF-CEM; assay: Cell cycle arrest in human CCRF-CEM cells assessed as accumulation at G2/M phase at IC50 after 24 hrs by propidium iodide staining-based flow cytometric analysis (reference value: 14.70%); assay type: functional
[22] = test system: CCRF-CEM; assay: Cell cycle arrest in human CCRF-CEM cells assessed as accumulation at G2/M phase at 5 times IC50 after 24 hrs by propidium iodide staining-based flow cytometric analysis (reference value: 14.70%); assay type: functional
[23] = test system: CCRF-CEM; assay: Inhibition of mitosis in human CCRF-CEM cells assessed as pH3Ser10 positive cells at IC50 after 24 hrs by flow cytometric analysis (reference value: 1.74%); assay type: functional
[24] = test system: CCRF-CEM; assay: Inhibition of mitosis in human CCRF-CEM cells assessed as pH3Ser10 positive cells at 5 times IC50 after 24 hrs by flow cytometric analysis (reference value: 1.74%); assay type: functional
[25] = test system: CCRF-CEM; assay: Inhibition of mitosis in human CCRF-CEM cells assessed as pH3Ser10 positive cells after 24 hrs by flow cytometric analysis; assay type: functional, cell-based
[26] = test system: CCRF-CEM; assay: Inhibition of DNA synthesis in human CCRF-CEM cells assessed as decrease in BrdU incorporation by measuring synthesized DNA levels at IC50 after 24 hrs by propidium iodide staining-based flow cytometric analysis (reference value: 52.66%); assay type: functional
[27] = test system: CCRF-CEM; assay: Inhibition of DNA synthesis in human CCRF-CEM cells assessed as decrease in BrdU incorporation by measuring synthesized DNA levels at 5 times IC50 after 24 hrs by propidium iodide staining-based flow cytometric analysis (reference value: 52.66%); assay type: functional
[28] = test system: CCRF-CEM; assay: Inhibition of RNA synthesis in human CCRF-CEM cells assessed as decrease in BrU incorporation by measuring synthesized RNA levels at IC50 after 24 hrs by propidium iodide staining-based flow cytometric method (reference value: 53.09%); assay type: functional
[29] = test system: CCRF-CEM; assay: Inhibition of RNA synthesis in human CCRF-CEM cells assessed as decrease in BrU incorporation by measuring synthesized RNA levels at 5 times IC50 after 24 hrs by propidium iodide staining-based flow cytometric method (reference value: 53.09%); assay type: functional
[30] = Cytotoxicity against human HuH7 cells; assay type: cell-based, Huh-7
[31] = test system: CCRF-CEM; assay: Cytotoxicity against human CCRF-CEM cells assessed as cell growth inhibition after 72 hrs by MTS assay

Row | Compound | EC50 [1] | EC50 [2] | IC50 [3] | IC50 [4] | IC50 [5] | IC50 [6] | IC50 [7] | IC50 [8] | IC50 [9] | IC50 [10] | IC50 [11] | IC50 [12] | IC50 [13] | IC50 [14] | Activity [15] | Activity [16] | Activity [17] | Activity [18] | Activity [19] | Activity [20] | further results
1 | COc1ncnc2c1c1ccsc1n2[C@@H]1O[C@H](CO)[C@@H](O)[C@H]1O | 230 nM | 400 nM | 7490 nM | > 50000 nM | > 50000 nM | 610 nM | 640 nM | 1060 nM | 11100 nM | 930 nM | 570 nM | 1330 nM | 230 nM | 1230 nM | 2.55% | 11.22% | 35.73% | 23.76% | 45.01% | 63.97% | Activity [21]: 19.25%; Activity [22]: 12.27%; pH3Ser10+ cells (%) [23]: 1.17%; pH3Ser10+ cells (%) [24]: 0.38%; Activity [25]: Dose-dependent effect; BrdU+ cells (%) [26]: 62.59%; BrdU+ cells (%) [27]: 55.12%; BrU+ cells (%) [28]: 28.75%; BrU+ cells (%) [29]: 8.31%; CC50 [30]: > 44400 nM; IC50 [31]: 220 nM
2 | Cc1ncnc2c1c1sccc1n2[C@@H]1O[C@H](CO)[C@@H](O)[C@H]1O | 110 nM | 60 nM | 150 nM | 1660 nM | > 50000 nM | 50 nM | 70 nM | 140 nM | 720 nM | 200 nM | 210 nM | 440 nM | 720 nM | 210 nM | 13.5% | 16.72% | 29.74% | 28.72% | 57.85% | 56.18% | Activity [21]: 12.41%; Activity [22]: 15.1%; pH3Ser10+ cells (%) [23]: 0.89%; pH3Ser10+ cells (%) [24]: 3.55%; Activity [25]: Dose-dependent effect; BrdU+ cells (%) [26]: 50.76%; BrdU+ cells (%) [27]: 60.89%; BrU+ cells (%) [28]: 33.92%; BrU+ cells (%) [29]: 47.83%; CC50 [30]: > 44400 nM; IC50 [31]: 20 nM
3 | COc1ncnc2c1c1sccc1n2[C@@H]1O[C@H](CO)[C@@H](O)[C@H]1O | 950 nM | 15000 nM | 400 nM | 25200 nM | 61800 nM | 130 nM | 130 nM | 200 nM | 4050 nM | 460 nM | 110 nM | 150 nM | 900 nM | 220 nM | 11.17% | 17.46% | 34.35% | 18.67% | 50.91% | 75.47% | Activity [21]: 14.73%; Activity [22]: 5.86%; pH3Ser10+ cells (%) [23]: 1.07%; pH3Ser10+ cells (%) [24]: 0.41%; Activity [25]: Dose-dependent effect; BrdU+ cells (%) [26]: 56%; BrdU+ cells (%) [27]: 63.58%; BrU+ cells (%) [28]: 34.93%; BrU+ cells (%) [29]: 26.27%; CC50 [30]: 13900 to 29200 nM; IC50 [31]: 130 nM
4 | Cc1ncnc2c1c1ccsc1n2[C@@H]1O[C@H](CO)[C@@H](O)[C@H]1O | 60 nM | 240 nM | > 50000 nM | > 50000 nM | 33900 nM | 400 nM | 330 nM | 460 nM | 47600 nM | 560 nM | 370 nM | 470 nM | 570 nM | 720 nM | 2.35% | 3.83% | 40.67% | 35.09% | 45.57% | 51.16% | Activity [21]: 13.76%; Activity [22]: 13.74%; pH3Ser10+ cells (%) [23]: 1.37%; pH3Ser10+ cells (%) [24]: 1.37%; Activity [25]: Dose-dependent effect; BrdU+ cells (%) [26]: 54.48%; BrdU+ cells (%) [27]: 54.08%; BrU+ cells (%) [28]: 38.29%; BrU+ cells (%) [29]: 18.84%; CC50 [30]: > 44400 nM; IC50 [31]: 30 nM
